Active and inactive are the calls of the source.
Experiments:
[1] = Toxicity in ip dosed BDF1 mouse; type: organism-based; conditions: in vivo
In short: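 Acute toxicity in female BDF1 mice, reported as LD50 in mg/kg and mmol/kg.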

[2] = tested on: L1210; experiment: Antitumor activity against mouse L1210 cells allografted in immune competent BDF1 mouse assessed as increase of host survival at < LD50 administered as ip after 60 days; type: functional
[3] = Toxicity in mouse L1210 cells allografted immunosuppressed BDF1 mouse assessed as mortality dosed intraperitoneally <LD50 after 60 days; type: organism-based; conditions: in vivo, ip, read-out: Activity
[4] = tested on: Ehrlich; experiment: Antitumor activity against mouse EAC allografted in BDF1 mouse assessed as cure from tumor at < LD50 administered as ip after 180 days; type: functional, organism-based
In short: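 Mice bearing Ehrlich ascites carcinoma were treated with ester. Cure was defined as survival to 180 days.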

[5] = tested on: Ehrlich; experiment: Antitumor activity against mouse EAC allografted in BDF1 mouse assessed as inhibition of tumor growth < LD50 administered as ip; type: functional

Row | SMILES | LD50 [1] | also measured
1 | CC(=O)OCC(=O)CCl | 470 µmol/kg | 
2 | O=C(OCC(O)CCl)c1ccccc1 (stereo not given) | 2100 µmol/kg | 
3 | O=C(OCC(O)CBr)c1ccccc1 (stereo not given) | 1370 µmol/kg | 
4 | COC(CF)(COC(=O)c1ccccc1)OC | 230 µmol/kg | 
5 | C1CCC(NC2CCCCC2)CC1.O=P(O)(O)OCC(O)CF | 300 µmol/kg | 
6 | O=C(CCl)COC(=O)c1ccccc1 | 330 µmol/kg | Survival [2]: 85%; mortality at 1440 h [3]: 85%; Activity [4]: Active
7 | OCC(O)CCl (stereo not given) | 1800 µmol/kg | 
8 | O=C(CF)COC(=O)c1ccc([N+](=O)[O-])cc1 | 370 µmol/kg | 
9 | COC(CO)(CF)OC | 200 µmol/kg | 
10 | O=C(CCl)COP(=O)(O)O | 360 µmol/kg | 
11 | CC(=O)OCC(=O)CF | 220 µmol/kg | 
12 | CC(=O)COC(=O)c1ccccc1 | 7860 µmol/kg | 
13 | O=C(CCl)COC(=O)c1cc([N+](=O)[O-])cc([N+](=O)[O-])c1 | 880 µmol/kg | 
14 | C1CCC(NC2CCCCC2)CC1.O=P(O)(O)OCC(O)CCl | 2100 µmol/kg | 
15 | O=C(CF)COP(=O)(O)O | 150 µmol/kg | TGI [5]: Active
16 | OCC(O)CF (stereo not given) | 210 µmol/kg | 
17 | O=C(OCC(O)CF)c1ccccc1 (stereo not given) | 230 µmol/kg | 
18 | CC(=O)OCC(CCl)OC(C)=O (stereo not given) | 1740 µmol/kg | 
19 | O=C(CO)CF | 220 µmol/kg | 
20 | O=C(CBr)COC(=O)c1ccccc1 | 120 µmol/kg | 
21 | OCC(O)CBr (stereo not given) | 1370 µmol/kg | 
22 | CC(=O)OCC(CF)OC(C)=O (stereo not given) | 220 µmol/kg | 
23 | O=C(CCl)COC(=O)c1ccc([N+](=O)[O-])cc1 | 660 µmol/kg | Activity [4]: Active
24 | O=C(CF)COC(=O)c1ccccc1 | 180 µmol/kg | TGI [5]: Active

Source: ChEMBL document CHEMBL3272073, “3-Fluoro-1-hydroxypropan-2-one (fluorohydroxyacetone) and some esters. Syntheses and effects in BDF mice” (J Med Chem, 1977)
